Laboratory results from ChEMBL document CHEMBL3763022, “Potent dual inhibitors of Plasmodium falciparum M1 and M17 aminopeptidases through optimization of S1 pocket interactions” (Eur J Med Chem, 2016).

Test system: Plasmodium falciparum
Experiment: Antiparasitic activity against Plasmodium falciparum Dd2 assessed as growth inhibition after 72 hrs by DAPI staining-based confocal image analysis
Type: functional, organism-based
Settings: Dd2, 72 h
How it was run: (§1)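 Sorbitol-synchronised ring-stage parasites in human O+ erythrocytes at 2% parasitaemia, 0.3% haematocrit, incubated 72 h at 37 °C (5% CO2) with three-step log serial dilutions from 20 μM top, 0.4% DMSO final. Staining with DAPI/saponin/Triton X/EDTA in PBS, confocal imaging, parasite count.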

Compound	IC50 [nM]
CC(C)(C)C(=O)NC(C(=O)NO)c1ccc(-c2cc(F)cc(F)c2)cc1 (configuration not stated)	239
C[C@H]1[C@H](OC(=O)CCC(=O)O)O[C@@H]2O[C@@]3(C)CC[C@H]4[C@H](C)CC[C@@H]1[C@@]24OO3 [ARTESUNATE]	1.3
CC(C)(C)C(=O)NC(C(=O)NO)c1ccc(-c2cccc(F)c2)cc1 (configuration not stated)	226
CC(C)(C)C(=O)NC(C(=O)NO)c1ccc(-c2ccccc2F)cc1 (configuration not stated)	207
CC(C)(C)C(=O)NC(C(=O)NO)c1ccc(-c2c(F)c(F)c(F)c(F)c2F)cc1 (configuration not stated)	461
CC(C)(C)C(=O)NC(C(=O)NO)c1ccc(-c2ccc(F)c(F)c2)cc1 (configuration not stated)	170
CC(C)(C)C(=O)NC(C(=O)NO)c1ccc(F)cc1 (configuration not stated)	2010
CC(C)(C)C(=O)NC(C(=O)NO)c1ccc(-c2c(F)cc(F)cc2F)cc1 (configuration not stated)	267
CC(C)(C)C(=O)NC(C(=O)NO)c1ccc(-c2c(F)cccc2F)cc1 (configuration not stated)	251
CC(C)(C)C(=O)NC(C(=O)NO)c1ccc(-c2ccc(F)cc2)cc1 (configuration not stated)	225

Test system: Plasmodium falciparum
Experiment: Antiparasitic activity against Plasmodium falciparum 3D7 assessed as growth inhibition after 72 hrs by DAPI staining-based confocal image analysis
Type: functional, organism-based
Settings: 3D7, 72 h
How it was run: as §1

Compound	IC50 [nM]
CC(C)(C)C(=O)NC(C(=O)NO)c1ccc(-c2cc(F)cc(F)c2)cc1 (configuration not stated)	144
CC(C)(C)C(=O)NC(C(=O)NO)c1ccc(-c2cccc(F)c2)cc1 (configuration not stated)	162
CC(C)(C)C(=O)NC(C(=O)NO)c1ccc(-c2ccccc2F)cc1 (configuration not stated)	131
CC(C)(C)C(=O)NC(C(=O)NO)c1ccc(-c2c(F)c(F)c(F)c(F)c2F)cc1 (configuration not stated)	130
CC(C)(C)C(=O)NC(C(=O)NO)c1ccc(-c2ccc(F)c(F)c2)cc1 (configuration not stated)	139
CC(C)(C)C(=O)NC(C(=O)NO)c1ccc(F)cc1 (configuration not stated)	1530
CC(C)(C)OC(=O)NC(C(=O)NO)c1ccc(-c2ccc(/C(N)=N/O)cc2)cc1 (configuration not stated)	334
CC(C)(C)C(=O)NC(C(=O)NO)c1ccc(-c2c(F)cc(F)cc2F)cc1 (configuration not stated)	125
CC(C)(C)C(=O)NC(C(=O)NO)c1ccc(-c2c(F)cccc2F)cc1 (configuration not stated)	142
CC(C)(C)C(=O)NC(C(=O)NO)c1ccc(-c2ccc(F)cc2)cc1 (configuration not stated)	126
CC(C)(C)OC(=O)NC(C(=O)NO)c1ccc(-c2ccccc2F)cc1 (configuration not stated)	633
CC(C)(C)OC(=O)NC(C(=O)NO)c1ccc(-c2cccc(/C(N)=N\O)c2)cc1 (configuration not stated)	679
CC(C)(C)OC(=O)NC(C(=O)NO)c1ccc(Br)cc1 (configuration not stated)	293
Cn1cc(-c2ccc(C(NC(=O)OC(C)(C)C)C(=O)NO)cc2)cn1 (configuration not stated)	978

Test system: Plasmodium falciparum
Experiment: Antiparasitic activity against chloroquine/quinine/pyrimethamine/sulfadoxine/NITD609-resistant Plasmodium falciparum Dd2 clone 2 assessed as growth inhibition after 72 hrs by DAPI staining-based confocal image analysis
Type: functional, organism-based
Settings: Dd2, 72 h
How it was run: as §1

Compound	IC50 [nM]
CC(C)(C)C(=O)NC(C(=O)NO)c1ccc(-c2cc(F)cc(F)c2)cc1 (configuration not stated)	232
C[C@H]1[C@H](OC(=O)CCC(=O)O)O[C@@H]2O[C@@]3(C)CC[C@H]4[C@H](C)CC[C@@H]1[C@@]24OO3 [ARTESUNATE]	0.9
CC(C)(C)C(=O)NC(C(=O)NO)c1ccc(-c2cccc(F)c2)cc1 (configuration not stated)	316
CC(C)(C)C(=O)NC(C(=O)NO)c1ccc(-c2ccccc2F)cc1 (configuration not stated)	210
CC(C)(C)C(=O)NC(C(=O)NO)c1ccc(-c2c(F)c(F)c(F)c(F)c2F)cc1 (configuration not stated)	408
CC(C)(C)C(=O)NC(C(=O)NO)c1ccc(-c2ccc(F)c(F)c2)cc1 (configuration not stated)	195
CC(C)(C)C(=O)NC(C(=O)NO)c1ccc(F)cc1 (configuration not stated)	2090
CC(C)(C)C(=O)NC(C(=O)NO)c1ccc(-c2c(F)cc(F)cc2F)cc1 (configuration not stated)	450
CC(C)(C)C(=O)NC(C(=O)NO)c1ccc(-c2c(F)cccc2F)cc1 (configuration not stated)	246
CC(C)(C)C(=O)NC(C(=O)NO)c1ccc(-c2ccc(F)cc2)cc1 (configuration not stated)	193

Test system: not listed separately
Experiment: Inhibition of recombinant Plasmodium falciparum M1 aminopeptidase using H-Leu-NHMec as substrate preincubated for 10 mins followed by addition of substrate by spectrofluorimetric analysis
Settings: not given
How it was run: (§2)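 E. coli-expressed enzymes, purified by Ni-NTA and size exclusion. Preincubation 10 min at 37°C with inhibitor: M1 in 100 mM Tris pH 8.0; M17 in 50 mM Tris pH 8.0, 2 mM CoCl2. Substrate H-Leu-NHMec kept below Km. Fluorescence ex 355/em 460 nm followed to steady-state velocity. Inhibitor range 500pM–500 μM. Ki from Dixon plots (1/V vs [I]).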

Compound	Ki [nM]
CC(C)(C)OC(=O)NC(C(=O)NO)c1ccc(-c2cc(F)c(F)c(F)c2)cc1 (configuration not stated)	19000
CC(C)(C)OC(=O)NC(C(=O)NO)c1ccc(-c2ccccc2C(F)(F)F)cc1 (configuration not stated)	750
CC(C)(C)OC(=O)NC(Cc1ccc(-c2ccccc2)cc1)C(=O)NO (configuration not stated)	> 500000
CC(C)(C)C(=O)NC(C(=O)NO)c1ccc(-c2cc(F)cc(F)c2)cc1 (configuration not stated)	580
CC(C)(C)C(=O)NC(C(=O)NO)c1ccc(-c2cccc(F)c2)cc1 (configuration not stated)	550
CC(C)(C)C(=O)NC(C(=O)NO)c1ccc(-c2ccccc2F)cc1 (configuration not stated)	1600
CC(C)(C)C(=O)NC(C(=O)NO)c1ccc(-c2c(F)c(F)c(F)c(F)c2F)cc1 (configuration not stated)	1800
CC(C)(C)C(=O)NC(C(=O)NO)c1ccc(-c2ccc(F)c(F)c2)cc1 (configuration not stated)	1400
CC(C)(C)C(=O)NC(C(=O)NO)c1ccc(F)cc1 (configuration not stated)	4000
CC(C)(C)OC(=O)NC(C(=O)NO)c1ccc(-c2ccc(/C(N)=N/O)cc2)cc1 (configuration not stated)	400
CC(C)(C)C(=O)NC(C(=O)NO)c1ccc(-c2c(F)cc(F)cc2F)cc1 (configuration not stated)	5900
CC(C)(C)C(=O)NC(C(=O)NO)c1ccc(-c2c(F)cccc2F)cc1 (configuration not stated)	4800
CC(C)(C)C(=O)NC(C(=O)NO)c1ccc(-c2ccc(F)cc2)cc1 (configuration not stated)	6500
CC(C)(C)OC(=O)NC(C(=O)NO)c1ccc(-c2ccccc2F)cc1 (configuration not stated)	950
CC(C)(C)OC(=O)NC(C(=O)NO)c1ccc(-c2cccc(/C(N)=N\O)c2)cc1 (configuration not stated)	1100
CC(C)(C)OC(=O)NC(C(=O)NO)c1ccc(Br)cc1 (configuration not stated)	27
Cn1cc(-c2ccc(C(NC(=O)OC(C)(C)C)C(=O)NO)cc2)cn1 (configuration not stated)	1900

Test system: HEK293
Experiment: Cytotoxicity against HEK293 cells assessed as cell viability after 72 hrs by resazurin assay
Type: cell-based
Settings: human, hek293, 72 h
How it was run: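 HEK293 cells in DMEM with 10% FCS, seeded at 2000 cells/well and left to adhere overnight. Compound dose response with top final 40 μM, 0.4% DMSO. Exposure 72 h at 37 °C, 5% CO2. Medium then replaced by 44 μM resazurin in serum-free DMEM for 4-6 h. Fluorescence read at ex/em 530/595 nm.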

Compound	Activity
CC(C)(C)C(=O)NC(C(=O)NO)c1ccc(-c2cc(F)cc(F)c2)cc1 (configuration not stated)	Non-toxic
CC(C)(C)C(=O)NC(C(=O)NO)c1ccc(-c2cccc(F)c2)cc1 (configuration not stated)	Non-toxic
CC(C)(C)C(=O)NC(C(=O)NO)c1ccc(-c2ccccc2F)cc1 (configuration not stated)	Non-toxic
CC(C)(C)C(=O)NC(C(=O)NO)c1ccc(-c2c(F)c(F)c(F)c(F)c2F)cc1 (configuration not stated)	Non-toxic
CC(C)(C)C(=O)NC(C(=O)NO)c1ccc(-c2ccc(F)c(F)c2)cc1 (configuration not stated)	Non-toxic
CC(C)(C)C(=O)NC(C(=O)NO)c1ccc(F)cc1 (configuration not stated)	Non-toxic
CC(C)(C)OC(=O)NC(C(=O)NO)c1ccc(-c2ccc(/C(N)=N/O)cc2)cc1 (configuration not stated)	Non-toxic
CC(C)(C)C(=O)NC(C(=O)NO)c1ccc(-c2c(F)cc(F)cc2F)cc1 (configuration not stated)	Non-toxic
CC(C)(C)C(=O)NC(C(=O)NO)c1ccc(-c2c(F)cccc2F)cc1 (configuration not stated)	Non-toxic
CC(C)(C)C(=O)NC(C(=O)NO)c1ccc(-c2ccc(F)cc2)cc1 (configuration not stated)	Non-toxic
CC(C)(C)OC(=O)NC(C(=O)NO)c1ccc(-c2ccccc2F)cc1 (configuration not stated)	Non-toxic
CC(C)(C)OC(=O)NC(C(=O)NO)c1ccc(-c2cccc(/C(N)=N\O)c2)cc1 (configuration not stated)	Non-toxic
CC(C)(C)OC(=O)NC(C(=O)NO)c1ccc(Br)cc1 (configuration not stated)	Non-toxic
Cn1cc(-c2ccc(C(NC(=O)OC(C)(C)C)C(=O)NO)cc2)cn1 (configuration not stated)	Non-toxic

Test system: not listed separately
Experiment: Inhibition of recombinant Plasmodium falciparum M17 aminopeptidase using H-Leu-NHMec as substrate preincubated for 10 mins followed by addition of substrate by spectrofluorimetric analysis
Settings: not given
How it was run: as §2

Compound	Ki [nM]
CC(C)(C)OC(=O)NC(C(=O)NO)c1ccc(-c2cc(F)c(F)c(F)c2)cc1 (configuration not stated)	200
CC(C)(C)OC(=O)NC(C(=O)NO)c1ccc(-c2ccccc2C(F)(F)F)cc1 (configuration not stated)	120
CC(C)(C)OC(=O)NC(Cc1ccc(-c2ccccc2)cc1)C(=O)NO (configuration not stated)	5200
CC(C)(C)C(=O)NC(C(=O)NO)c1ccc(-c2cc(F)cc(F)c2)cc1 (configuration not stated)	92
CC(C)(C)C(=O)NC(C(=O)NO)c1ccc(-c2cccc(F)c2)cc1 (configuration not stated)	6.2
CC(C)(C)C(=O)NC(C(=O)NO)c1ccc(-c2ccccc2F)cc1 (configuration not stated)	12
CC(C)(C)C(=O)NC(C(=O)NO)c1ccc(-c2c(F)c(F)c(F)c(F)c2F)cc1 (configuration not stated)	8.4
CC(C)(C)C(=O)NC(C(=O)NO)c1ccc(-c2ccc(F)c(F)c2)cc1 (configuration not stated)	6.4
CC(C)(C)C(=O)NC(C(=O)NO)c1ccc(F)cc1 (configuration not stated)	29
CC(C)(C)OC(=O)NC(C(=O)NO)c1ccc(-c2ccc(/C(N)=N/O)cc2)cc1 (configuration not stated)	18
CC(C)(C)C(=O)NC(C(=O)NO)c1ccc(-c2c(F)cc(F)cc2F)cc1 (configuration not stated)	2.5
CC(C)(C)C(=O)NC(C(=O)NO)c1ccc(-c2c(F)cccc2F)cc1 (configuration not stated)	13
CC(C)(C)C(=O)NC(C(=O)NO)c1ccc(-c2ccc(F)cc2)cc1 (configuration not stated)	33
CC(C)(C)OC(=O)NC(C(=O)NO)c1ccc(-c2ccccc2F)cc1 (configuration not stated)	41
CC(C)(C)OC(=O)NC(C(=O)NO)c1ccc(-c2cccc(/C(N)=N\O)c2)cc1 (configuration not stated)	140
CC(C)(C)OC(=O)NC(C(=O)NO)c1ccc(Br)cc1 (configuration not stated)	80
Cn1cc(-c2ccc(C(NC(=O)OC(C)(C)C)C(=O)NO)cc2)cn1 (configuration not stated)	56
